Data from ChEMBL document CHEMBL5058577, “EUbOPEN Chemogenomics Library 2 (Multiplex)” (2022).

Test system: Fibroblast
Experiment: Multiplex assay against human fibroblast
Assay type: toxicity, cell-based
Procedure, shortened: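 Values for tubulin, mitochondrial-mass and membrane-permeability phenotypes are per cents of cells with healthy nuclei. These cells were identified by CellPathfinder machine-learning gating of live cells that had been stained at seeding with Hoechst33342, BioTracker Green Microtubule Cytoskeleton Dye, MitoTracker Red and Annexin V Alexa Fluor 680 and imaged on a CQ1 microscope at 37°C and 5% CO2 after compound addition. The gating first set Hoechst high-intensity objects apart from normal cells, then split normal cells into healthy, pyknosed or fragmented nuclei, and pyknosed cells into mitotic or apoptotic.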

[1] = 12 h, 1 µM, compound concentration 1 uM, replicate 1
[2] = 12 h, 1 µM, compound concentration 1 uM, replicate 2
[3] = 12 h, 10 µM, compound concentration 10 uM, replicate 1
[4] = 12 h, 10 µM, compound concentration 10 uM, replicate 2
[5] = 24 h, 1 µM, compound concentration 1 uM, replicate 1
[6] = 24 h, 1 µM, compound concentration 1 uM, replicate 2
[7] = 24 h, 10 µM, compound concentration 10 uM, replicate 1
[8] = 24 h, 10 µM, compound concentration 10 uM, replicate 2
[9] = 48 h, 1 µM, compound concentration 1 uM, replicate 1
[10] = 48 h, 1 µM, compound concentration 1 uM, replicate 2
[11] = 48 h, 10 µM, compound concentration 10 uM, replicate 1
[12] = 48 h, 10 µM, compound concentration 10 uM, replicate 2

COc1c(Nc2ccc(S(C)(=O)=O)nc2C)ncnc1OC1CCN(C(=O)OC(C)C)CC1 [ADP-597]
Population Apoptotic (%) [1]: 57%
Population Fragmented Nuclei (%) [1]: 14%
Population Healthy Nuclei (%) [1]: 71%
Population Hoechst High Intensity Objects (%) [1]: 3%
Population Membrane Permeable-Phenotype (%) [1]: 0%
Population Mitochondria Different-Phenotype (%) [1]: 10%
Population Mitotic Cells (%) [1]: 42%
Population Normal (%) [1]: 96%
Population Pyknosed Nuclei (%) [1]: 14%
Population Tubulin-Different-Phenotype (%) [1]: 34%
Total Cell Count [1]: 133
Population Apoptotic (%) [2]: 42%
Population Fragmented Nuclei (%) [2]: 27%
Population Healthy Nuclei (%) [2]: 40%
Population Hoechst High Intensity Objects (%) [2]: 4%
Population Membrane Permeable-Phenotype (%) [2]: 2%
Population Mitochondria Different-Phenotype (%) [2]: 7%
Population Mitotic Cells (%) [2]: 57%
Population Normal (%) [2]: 95%
Population Pyknosed Nuclei (%) [2]: 33%
Population Tubulin-Different-Phenotype (%) [2]: 27%
Total Cell Count [2]: 105
Population Apoptotic (%) [3]: 44%
Population Fragmented Nuclei (%) [3]: 21%
Population Healthy Nuclei (%) [3]: 58%
Population Hoechst High Intensity Objects (%) [3]: 2%
Population Membrane Permeable-Phenotype (%) [3]: 0%
Population Mitochondria Different-Phenotype (%) [3]: 15%
Population Mitotic Cells (%) [3]: 56%
Population Normal (%) [3]: 97%
Population Pyknosed Nuclei (%) [3]: 20%
Population Tubulin-Different-Phenotype (%) [3]: 54%
Total Cell Count [3]: 127
Population Apoptotic (%) [4]: 39%
Population Fragmented Nuclei (%) [4]: 43%
Population Healthy Nuclei (%) [4]: 27%
Population Membrane Permeable-Phenotype (%) [4]: 11%
Population Mitochondria Different-Phenotype (%) [4]: 14%
Population Mitotic Cells (%) [4]: 60%
Population Normal (%) [4]: 98%
Population Pyknosed Nuclei (%) [4]: 28%
Population Tubulin-Different-Phenotype (%) [4]: 77%
Total Cell Count [4]: 100
Population Apoptotic (%) [5]: 47%
Population Fragmented Nuclei (%) [5]: 17%
Population Healthy Nuclei (%) [5]: 67%
Population Hoechst High Intensity Objects (%) [5]: 4%
Population Membrane Permeable-Phenotype (%) [5]: 0%
Population Mitochondria Different-Phenotype (%) [5]: 1%
Population Mitotic Cells (%) [5]: 52%
Population Normal (%) [5]: 95%
Population Pyknosed Nuclei (%) [5]: 15%
Population Tubulin-Different-Phenotype (%) [5]: 27%
Total Cell Count [5]: 146
Population Apoptotic (%) [6]: 37%
Population Fragmented Nuclei (%) [6]: 25%
Population Healthy Nuclei (%) [6]: 50%
Population Hoechst High Intensity Objects (%) [6]: 10%
Population Membrane Permeable-Phenotype (%) [6]: 10%
Population Mitochondria Different-Phenotype (%) [6]: 2%
Population Mitotic Cells (%) [6]: 62%
Population Normal (%) [6]: 89%
Population Pyknosed Nuclei (%) [6]: 24%
Population Tubulin-Different-Phenotype (%) [6]: 48%
Total Cell Count [6]: 109
Population Apoptotic (%) [7]: 52%
Population Fragmented Nuclei (%) [7]: 20%
Population Healthy Nuclei (%) [7]: 60%
Population Hoechst High Intensity Objects (%) [7]: 5%
Population Membrane Permeable-Phenotype (%) [7]: 0%
Population Mitochondria Different-Phenotype (%) [7]: 5%
Population Mitotic Cells (%) [7]: 47%
Population Normal (%) [7]: 94%
Population Pyknosed Nuclei (%) [7]: 18%
Population Tubulin-Different-Phenotype (%) [7]: 41%
Total Cell Count [7]: 131
Population Apoptotic (%) [8]: 27%
Population Fragmented Nuclei (%) [8]: 49%
Population Healthy Nuclei (%) [8]: 31%
Population Hoechst High Intensity Objects (%) [8]: 6%
Population Membrane Permeable-Phenotype (%) [8]: 10%
Population Mitochondria Different-Phenotype (%) [8]: 3%
Population Mitotic Cells (%) [8]: 72%
Population Normal (%) [8]: 93%
Population Pyknosed Nuclei (%) [8]: 19%
Population Tubulin-Different-Phenotype (%) [8]: 75%
Total Cell Count [8]: 99
Population Apoptotic (%) [9]: 64%
Population Fragmented Nuclei (%) [9]: 25%
Population Healthy Nuclei (%) [9]: 63%
Population Hoechst High Intensity Objects (%) [9]: 2%
Population Membrane Permeable-Phenotype (%) [9]: 0%
Population Mitochondria Different-Phenotype (%) [9]: 4%
Population Mitotic Cells (%) [9]: 35%
Population Normal (%) [9]: 97%
Population Pyknosed Nuclei (%) [9]: 11%
Population Tubulin-Different-Phenotype (%) [9]: 30%
Total Cell Count [9]: 152
Population Apoptotic (%) [10]: 42%
Population Fragmented Nuclei (%) [10]: 28%
Population Healthy Nuclei (%) [10]: 51%
Population Hoechst High Intensity Objects (%) [10]: 9%
Population Membrane Permeable-Phenotype (%) [10]: 2%
Population Mitochondria Different-Phenotype (%) [10]: 0%
Population Mitotic Cells (%) [10]: 57%
Population Normal (%) [10]: 90%
Population Pyknosed Nuclei (%) [10]: 20%
Population Tubulin-Different-Phenotype (%) [10]: 59%
Total Cell Count [10]: 102
Population Apoptotic (%) [11]: 73%
Population Fragmented Nuclei (%) [11]: 29%
Population Healthy Nuclei (%) [11]: 58%
Population Hoechst High Intensity Objects (%) [11]: 8%
Population Membrane Permeable-Phenotype (%) [11]: 0%
Population Mitochondria Different-Phenotype (%) [11]: 20%
Population Mitotic Cells (%) [11]: 26%
Population Normal (%) [11]: 91%
Population Pyknosed Nuclei (%) [11]: 12%
Population Tubulin-Different-Phenotype (%) [11]: 57%
Total Cell Count [11]: 131
Population Apoptotic (%) [12]: 75%
Population Fragmented Nuclei (%) [12]: 56%
Population Healthy Nuclei (%) [12]: 36%
Population Hoechst High Intensity Objects (%) [12]: 2%
Population Membrane Permeable-Phenotype (%) [12]: 2%
Population Mitochondria Different-Phenotype (%) [12]: 18%
Population Mitotic Cells (%) [12]: 25%
Population Normal (%) [12]: 97%
Population Pyknosed Nuclei (%) [12]: 7%
Population Tubulin-Different-Phenotype (%) [12]: 84%
Total Cell Count [12]: 108
